Laboratory results taken from ChEMBL document CHEMBL4834471 (J Med Chem, 2021).
Active and inactive are the calls of the source. The calls are words filed in the database; no cut-off is given here.

Key:
HepaRG = assay: Induction of CYP3A4 expression in human HepaRG cells at 0.1 to 10 uM incubated for 48 hrs by fluorescence based assay; assay type: functional, cell-based; details: dose 0.1-10 µM
Outline: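 Differentiated HepaRG cells treated for 48 h; CYP3A4-expressing cells visualized by fluorescence imaging at 20× magnification; n = 3 independent experiments, with n = 9 for untreated cells.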

[1] = Drug metabolism in human liver-on-chip assessed as compound conjugation with sulfate incubated for 48 hrs by UPLC-MS/MS analysis; assay type: ADME, tissue-based
Outline: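 Liver-on-chip built from differentiated HepaRG cells (hepatocyte-like and biliary-like) with a HUVEC endothelial layer. Loaded with compound at 1 μM and incubated 48 h; compound and metabolites quantified from extracted chromatograms; n = 3 independent experiments.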

[2] = Antioxidant activity assessed as DPPH radical scavenging activity at 0.1 to 10 uM incubated for 30 mins by microplate reader based assay; assay type: functional; details: dose 0.1-10 µM
Outline: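 Compound incubated with DPPH (50 mM, as printed) in ethanol for 30 min, then absorbance read at 520 nm. Ascorbic acid at 25 μM used as positive control; n = 4 independent experiments.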

Monocyte = assay: Cytotoxicity against human monocytes assessed as reduction in LDH release at <=1 uM after 2 to 24 hrs by CytoTox96 nonradioactive assay; assay type: cell-based; details: time 2-24 hrs
Outline: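 Monocytes at 4 × 10^5/mL in monocyte medium treated 2 or 24 h at 37 °C, 5% CO2, with 0.1% DMSO vehicle. LDH release measured by CytoTox 96 kit, with Triton X-100 (0.8%) defining maximum release.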

[3] = biological target: T1, Polyunsaturated fatty acid lipoxygenase ALOX15 (Homo sapiens) (UniProt P16050); assay: Inhibition of 15-LOX in human PMNL assessed as reduction in 15-LOX product formation at 10 uM treated with AA and A23187 by RP-HPLC method; assay type: tissue-based
T1 sequence (whole entry): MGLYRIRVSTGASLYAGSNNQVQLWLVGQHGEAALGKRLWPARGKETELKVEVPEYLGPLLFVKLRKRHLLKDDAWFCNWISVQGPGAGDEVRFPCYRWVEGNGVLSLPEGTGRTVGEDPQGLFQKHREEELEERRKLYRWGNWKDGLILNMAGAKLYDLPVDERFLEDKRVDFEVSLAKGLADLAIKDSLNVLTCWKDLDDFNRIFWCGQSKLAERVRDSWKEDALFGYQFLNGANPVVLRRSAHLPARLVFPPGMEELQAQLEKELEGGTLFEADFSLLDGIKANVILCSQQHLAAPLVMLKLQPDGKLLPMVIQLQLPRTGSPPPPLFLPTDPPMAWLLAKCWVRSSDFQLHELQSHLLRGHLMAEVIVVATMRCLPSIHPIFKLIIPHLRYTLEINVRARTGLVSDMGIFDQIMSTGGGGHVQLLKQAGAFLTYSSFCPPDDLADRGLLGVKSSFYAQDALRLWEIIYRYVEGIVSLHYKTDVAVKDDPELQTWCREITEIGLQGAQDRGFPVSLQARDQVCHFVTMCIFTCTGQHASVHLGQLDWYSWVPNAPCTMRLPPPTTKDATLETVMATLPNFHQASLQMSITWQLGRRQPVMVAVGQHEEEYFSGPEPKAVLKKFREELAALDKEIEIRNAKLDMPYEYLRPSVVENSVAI

[4] = biological target: Prostaglandin G/H synthase 1 (Homo sapiens) (UniProt P23219); assay: Inhibition of COX-1 in human platelets assessed as reduction in 12-HHT formation at 10 uM using arachidonic acid as substrate preincubated for 5 mins followed by substrate addition and measured after 5 mins by RPL-HPLC method; assay type: tissue-based; details: Platelet, time 10.0 min
Prostaglandin G/H synthase 1 (Homo sapiens), sequence (P23219 whole entry): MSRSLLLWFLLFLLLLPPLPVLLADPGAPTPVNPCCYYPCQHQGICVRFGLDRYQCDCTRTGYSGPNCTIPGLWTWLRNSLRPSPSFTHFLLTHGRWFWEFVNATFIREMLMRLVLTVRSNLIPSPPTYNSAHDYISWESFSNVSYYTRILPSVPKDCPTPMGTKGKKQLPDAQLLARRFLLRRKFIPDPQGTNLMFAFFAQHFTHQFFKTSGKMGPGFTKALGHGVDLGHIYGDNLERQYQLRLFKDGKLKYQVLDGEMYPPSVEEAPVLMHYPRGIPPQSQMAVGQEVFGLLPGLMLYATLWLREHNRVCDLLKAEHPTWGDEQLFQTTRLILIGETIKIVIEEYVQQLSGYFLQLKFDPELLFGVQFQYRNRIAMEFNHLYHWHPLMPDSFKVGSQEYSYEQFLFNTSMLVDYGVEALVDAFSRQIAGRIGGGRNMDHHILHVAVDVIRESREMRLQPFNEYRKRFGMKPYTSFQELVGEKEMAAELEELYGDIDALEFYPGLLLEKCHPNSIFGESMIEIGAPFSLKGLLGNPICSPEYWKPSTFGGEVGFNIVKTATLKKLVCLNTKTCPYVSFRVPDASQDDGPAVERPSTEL

[5] = biological target: T2, Prostaglandin E synthase (Homo sapiens) (UniProt O14684); assay: Inhibition of mPEGS1 in pathogenic Escherichia coli-stimulated human macrophages M1 at 1 uM by UPLC-MS/MS analysis; details: Macrophage
T2 sequence (whole entry): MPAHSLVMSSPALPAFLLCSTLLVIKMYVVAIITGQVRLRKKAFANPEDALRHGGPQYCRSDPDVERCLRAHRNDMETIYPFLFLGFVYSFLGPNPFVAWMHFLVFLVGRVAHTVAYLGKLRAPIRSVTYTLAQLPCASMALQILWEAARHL
Outline: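 M1 macrophages obtained by GM-CSF differentiation for 6 days, then LPS/IFN-γ polarization for 48 h. Treated with compound at 1 μM and stimulated with pathogenic E. coli; lipid mediator network profiled by metabololipidomics against vehicle.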

Keratinocyte [6] = assay: Antiinflammatory activity in cytokine cocktail-induced reconstructed human epidermis model assessed as reduction in IL-8 level at 5 to 25 uM after 4 days by ELISA; assay type: functional, cell-based; details: dose 5-25 µM, time 4.0 day
Outline: (§1)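 Reconstructed human epidermis exposed to compound and stressed with a cytokine cocktail for 4 days. Readouts: IL-8 in growth medium, H&E morphology, transepidermal water loss, stratum corneum permeability to Lucifer yellow with DAPI nuclear stain, and surface pH. n = 2–3 independent experiments.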

Keratinocyte [7] = assay: Antiinflammatory activity in cytokine cocktail-induced reconstructed human epidermis model assessed as attenuation of epidermal disorganization at 5 to 25 uM after 4 days by HE staining based assay; assay type: functional, cell-based; details: dose 5-25 µM, time 4.0 day; outline: as §1
Keratinocyte [8] = assay: Antiinflammatory activity in cytokine cocktail-induced reconstructed human epidermis model assessed as improved skin barrier functions at 5 to 25 uM after 4 days; assay type: functional, cell-based; details: dose 5-25 µM, time 4.0 day; outline: as §1
Keratinocyte [9] = assay: Antiinflammatory activity in cytokine cocktail-induced reconstructed human epidermis model assessed as decrease in pH at 5 to 25 uM after 4 days; assay type: functional, cell-based; details: dose 5-25 µM, time 4.0 day; outline: as §1
Mus musculus [10] = assay: Antiinflammatory activity in zymosan-induced CD-1 mouse peritonitis model assessed as reduction in LTC4 level at 10 mg/kg, ip preincubated with compound for 30 mins followed by zymosan addition and measured after 30 mins by ELISA; assay type: functional, organism-based; details: time 60.0 min
Outline: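 Compound 10 mg/kg i.p. in zymosan-induced peritonitis; mice killed 30 min after zymosan injection; exudate LTC4 measured by ELISA; statistics by two-tailed unpaired t-test of log data.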

Mus musculus [11] = assay: Antiinflammatory activity in zymosan-induced CD-1 mouse peritonitis model assessed as reduction in LTB4 level at 10 mg/kg, ip preincubated with compound for 30 mins followed by zymosan addition and measured after 4 hrs by ELISA; assay type: functional, organism-based; details: time 270.0 min
Outline: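 Zymosan peritonitis with compound 10 mg/kg i.p. Vascular permeability assessed at 30 min after zymosan. Exudate LTB4 (ELISA) and peritoneal immune cell infiltration assessed at 4 h. Two-tailed unpaired t-test of log data.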

Mus musculus [12] = assay: Antiinflammatory activity in zymosan-induced CD-1 mouse peritonitis model assessed as reduction in LTC4 level at 3 mg/kg, po preincubated with compound for 60 mins followed by zymosan addition and measured after 30 mins by ELISA; assay type: functional, organism-based; details: time 90.0 min
Outline: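 Oral dosing at 3 mg/kg in zymosan-induced peritonitis; mice killed 30 min after zymosan; LTC4 in peritoneal exudate measured by ELISA; two-tailed unpaired t-test of log data.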

Mus musculus [13] = assay: Antiinflammatory activity in zymosan-induced CD-1 mouse peritonitis model assessed as reduction in 5-LOX product level at 10 mg/kg, po preincubated with compound for 60 mins followed by zymosan addition and measured after 30 mins; assay type: functional, organism-based; details: time 90.0 min
Outline: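 Oral dosing at 10 mg/kg in zymosan peritonitis; mice killed 30 min after zymosan. Peritoneal exudate lipid mediators and fatty acids profiled by UPLC-MS/MS, with LTC4 measured by ELISA; results expressed as fold change versus vehicle.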

C/C(=C\CC/C(C)=C/CC[C@]1(C)CCc2c(C)c(O)c(C)c(C)c2O1)CCC=C(CO)CO
Activity (HepaRG): inactive
Drug metabolism [1]: Metabolite_Detected
Activity [2]: inactive
Activity (Monocyte): Non-Toxic
inhibition [3]: inactive
inhibition [4]: inactive
inhibition [5]: inactive
Activity (Keratinocyte [6]): Active
Activity (Keratinocyte [7]): Active
Activity (Keratinocyte [8]): Active
Activity (Keratinocyte [9]): Active
Activity (Mus musculus [10]): Active
Activity (Mus musculus [11]): Active
Activity (Mus musculus [12]): Active
Activity (Mus musculus [13]): Active
